Results taken from ChEMBL document CHEMBL2424623, “Enantioselective binding of chiral 1,14-dimethyl[5]helicene-spermine ligands with B- and Z-DNA” (Bioorg Med Chem, 2013).
Values joined by “and” are separate entries in the source; they are usually repeats but may differ in a detail not shown here. Identical values can stand only once. Active and inactive are the calls of the source. No cut-off for these calls is given here.

Experiments:
[1] = Dissociation rate to 5'-biotin-conjugated d(TTTTCGCGCG-TTTT-CGCGCG) DNA (unknown origin) measured for 150 seconds by SPR analysis
[2] = Binding affinity to d(CGCGCG)2 DNA (unknown origin) assessed as association constant at 3.5 compound to DNA molar ratio by ITC analysis
Procedure, shortened: (§1)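 Isothermal titration calorimetry at 25.0 °C. Ligand at 1 mM, dissolved in the final ODN dialysate, was titrated into 10.0 µM duplex d(CGCGCG)2 or d(CGCm8GCG)2 in 5 mM Na cacodylate, 100 mM NaCl, pH 7.0. The first 2 µL injection was followed by 10 µL injections, and the first injection was discarded. Samples were degassed. Stoichiometry is ligand per duplex.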

[3] = Dissociation rate to 5'-biotin-conjugated d(TTTTCGCm8GCG-TTTT-CGCm8GCG) DNA (unknown origin) measured for 150 seconds by SPR analysis
[4] = Binding affinity to d(CGCGCG)2 DNA (unknown origin) assessed as change in UV-melting temperature at 5 uM
Procedure, shortened: (§2)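 UV melting used 5 µM B- or Z-DNA in 5 mM Na cacodylate, 100 mM NaCl, pH 7.0, with or without 5 µM ligand. Temperature was ramped at 1 °C/min between 10 and 60 °C.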

[5] = Binding affinity to d(CGCm8GCG)2 DNA (unknown origin) assessed as association constant at 4.1 compound to DNA molar ratio by ITC analysis
Procedure, shortened: as §1

[6] = Binding affinity to d(CGCm8GCG)2 DNA (unknown origin) assessed as change in UV-melting temperature at 5 uM
Procedure, shortened: as §2

[7] = Binding affinity to d(CGCm8GCG)2 DNA (unknown origin) assessed as association constant at 1.7 compound to DNA molar ratio by ITC analysis
Procedure, shortened: as §1

[8] = Selectivity ratio of Ka for d(CGCGCG)2 DNA (unknown origin) to Ka for d(CGCm8GCG)2 DNA (unknown origin)
Procedure, shortened: as §1

[9] = Induction of d(CGCGCG)2 DNA (unknown origin) to d(CGCm8GCG)2 DNA transition up to 160 uM by CD spectra analysis in presence of low concentration of NaCl
Procedure, shortened: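 CD at 20 °C in a 2 mm cell. 20 µM d(CGCGCG)2 in 5 mM Na cacodylate, 100 mM NaCl, pH 7.0, was titrated with ligand stock from 0 to 160 µM. Spectra were blank-corrected and averaged over four scans.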

[10] = Selectivity ratio of Ka for 5'-biotin-conjugated d(TTTTCGCm8GCG-TTTT-CGCm8GCG) DNA (unknown origin) to Ka for 5'-biotin-conjugated d(TTTTCGCGCG-TTTT-CGCGCG) DNA (unknown origin)
[11] = Binding affinity to d(CGCGCG)2 DNA (unknown origin) assessed as association constant at 2.0 compound to DNA molar ratio by ITC analysis
Procedure, shortened: as §1

[12] = Binding affinity to d(CGCm8GCG)2 DNA (unknown origin) assessed as association constant at 1.8 compound to DNA molar ratio by ITC analysis
Procedure, shortened: as §1

[13] = Selectivity ratio of Ka for d(CGCm8GCG)2 DNA (unknown origin) to Ka for d(CGCGCG)2 DNA (unknown origin)
Procedure, shortened: as §1

[14] = Binding affinity to d(CGCGCG)2 DNA (unknown origin) assessed as association constant at 2:1 DNA to compound ratio by ITC analysis
Procedure, shortened: as §1

[15] = Binding affinity to d(CGCGCG)2 DNA (unknown origin) assessed as association constant at 4.0 compound to DNA molar ratio by ITC analysis
Procedure, shortened: as §1

[16] = Selectivity ratio of Ka for 5'-biotin-conjugated d(TTTTCGCGCG-TTTT-CGCGCG) DNA (unknown origin) to Ka for 5'-biotin-conjugated d(TTTTCGCm8GCG-TTTT-CGCm8GCG) DNA (unknown origin)

## NCCCNCCCCNCCCN1C(=O)C(c2ccc3ccccc3c2)=C(c2ccc3ccccc3c2)C1=O
[1]
  koff: 7.49 ×10⁻³ /s
[2]
  Ka: 0.62 ×10⁷ /M
[3]
  koff: 6.66 ×10⁻³ /s
[4]
  ΔTm: 16 °C
[5]
  Ka: 0.31 ×10⁷ /M
[6]
  ΔTm: 18 °C

## Cc1cccc2ccc3c4c(c5ccc6cccc(C)c6c5c3c12)C(=O)N(CCCNCCCCNCCCN)C4=O
[7]
  Ka: 0.67 ×10⁷ /M
[1]
  koff: 3.7 ×10⁻³ /s and 8.59 ×10⁻³ /s
[8]
  Selectivity ratio: 50
[9]
  Activity: Active
[3]
  koff: 5.48 ×10⁻³ /s and 6.68 ×10⁻³ /s
[10]
  Selectivity ratio: 2
[11]
  Ka: 36.7 ×10⁷ /M
[12]
  Ka: 0.17 ×10⁷ /M
[13]
  Selectivity ratio: 2
[14]
  Ka: 3.7 ×10⁸ /M
[6]
  ΔTm: 7.5 °C and 3.3 °C
[15]
  Ka: 0.083 ×10⁷ /M
[16]
  Selectivity ratio: 7
